Results from paper PMC4400215 (Antiviral therapy, 2014).
Converted amounts (≈) assume the structure as drawn. “And” between values parts separate entries of the source, which are not always exact repeats. Equal entries are not always repeated. Where two headings read alike, the source gives them in different places.

What was measured:
HCV genotype 1 [1] = assay type: in vivo, Hepatitis C virus; conditions: 14 days
Outline: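 Reanalysed phase 1 data. Chronically infected patients were randomised 8:2 to oral test compound or placebo for 14 days, and placebo recipients were excluded. HCV RNA was measured in blood drawn at 0, 2, 4, 6, 8, 12, 16, 24, 26, 28, 30, 48 and 52 h, on days 6 and 8 pre- and post-dose, and on day 13.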

[2] = Two-compartment population PK model fitted to danoprevir plasma concentrations; assay type: in vivo, patients
HCV [3] = experiment: PK/VK model fitted to HCV RNA kinetics during danoprevir monotherapy; assay type: in vivo, Hepatitis C virus; conditions: for minimal effectiveness: at Cmin
HCV [4] = experiment: Varying effectiveness; assay type: in vivo, Hepatitis C virus; conditions: VE model
Outline: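 Standard viral kinetic model with constant target cells, fitted to log10 viral load only, without PK data. Effectiveness = Dose/(ED50+Dose)·(1−e^(−kt)), where Dose is the total daily amount. Population mixed-effects fit by maximum likelihood. Per-patient effectiveness was averaged over days 0–2 and 0–14, then over each cohort. First-phase decline = −log10(1−ε).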

HCV [5] = conditions: 200 mg tid, multiscale model; cited from earlier work
HCV [6] = conditions: in combination with mericitabine, 14 days, no viral breakthrough; cited from earlier work
HCV genotype 1 [7] = conditions: cited from earlier work
HCV [8] = conditions: monotherapy, doses of 200 and 500 mg/day; cited from earlier work
[9] = Cohort 5: 300 mg bid, non-responder
[10] = PK/VK model, Cohort 1: 100 mg bid, TN
[11] = PK/VK model, Cohort 2: 100 mg tid, TN
[12] = PK/VK model, Cohort 3: 200 mg bid, TN
[13] = PK/VK model, Cohort 4: 200 mg tid, TN
[14] = PK/VK model, Cohort 5: 300 mg bid, non-responder
[15] = after first intake, 100 mg bid dose

Compound: CC(C)(C)OC(=O)N[C@H]1CCCCC/C=C\[C@@H]2C[C@@]2(C(=O)NS(=O)(=O)C2CC2)NC(=O)[C@@H]2C[C@@H](OC(=O)N3Cc4cccc(F)c4C3)CN2C1=O [danoprevir]
- Total viral decline (median) (HCV genotype 1 [1]; Cohort 1: 100 mg bid, treatment-naïve): 2.0 Log10 IU/mL
- Total viral decline (median) (HCV genotype 1 [1]; Cohort 2: 100 mg tid, TN): 2.7 Log10 IU/mL
- Total viral decline (median) (HCV genotype 1 [1]; Cohort 4: 200 mg tid, TN): 3.9 Log10 IU/mL
- Total viral decline (median) (HCV genotype 1 [1]; [9]): 2.7 Log10 IU/mL
- Cmax ([2]; human, plasma, oral): 2.67 to 589 ng/mL
- Vd/F ([2]; human, plasma, oral): 2100 ± 360 L
- k el ([2]; human, plasma, oral): 0.000283 s⁻¹
- k21 (backward rate constant between compartments) ([2]; population estimate±standard error, all cohorts): 0.81 h⁻¹ and 0.81 ± 0.17 h⁻¹
- Tlag (post-dose lag-time) ([2]; population estimate±standard error, all cohorts, oral): 0.50 h and 0.50 ± 0.057 h
- Tk0 (time over which danoprevir is absorbed) ([2]; population estimate±standard error, all cohorts, zero-order absorption): 0.58 h and 0.58 ± 0.13 h
- final effectiveness in blocking viral production (HCV [3]; 200 mg tid): 99.4%
- Average effectiveness over the first 2 days of dosing ε2 (HCV [3]; [10]): 0.946
- Average effectiveness over the full 14-day dosing period ε14 (HCV [3]; [10]): 0.95 and 0.953
- Predicted first-phase log decline, i.e. −log10(1−ε2) (HCV [3]; [10]): 1.27 log10
- Average effectiveness over the first 2 days of dosing ε2 (HCV [3]; [11]): 0.981
- Average effectiveness over the full 14-day dosing period ε14 (HCV [3]; [11]): 0.990
- Predicted first-phase log decline, i.e. −log10(1−ε2) (HCV [3]; [11]): 1.72 log10
- Average effectiveness over the first 2 days of dosing ε2 (HCV [3]; [12]): 0.966
- Average effectiveness over the full 14-day dosing period ε14 (HCV [3]; [12]): 0.974
- Predicted first-phase log decline, i.e. −log10(1−ε2) (HCV [3]; [12]): 1.47 log10
- Average effectiveness over the first 2 days of dosing ε2 (HCV [3]; [13]): 0.985
- Average effectiveness over the full 14-day dosing period ε14 (HCV [3]; [13]): 0.994
- Predicted first-phase log decline, i.e. −log10(1−ε2) (HCV [3]; [13]): 1.83 log10
- Average effectiveness over the first 2 days of dosing ε2 (HCV [3]; [14]): 0.974
- Average effectiveness over the full 14-day dosing period ε14 (HCV [3]; [14]): 0.982
- Predicted first-phase log decline, i.e. −log10(1−ε2) (HCV [3]; [14]): 1.58 log10
- minimal effectiveness (HCV [3]; PK/VK model, cohort 1 (lowest dose)): 0.706
- minimal effectiveness (HCV [3]; PK/VK model, cohort 4 (highest dose)): 0.877
- EC50 (plasma concentration at which effectiveness is 0.5 times its maximum) (HCV [3]; PK/VK model, in vivo, h=1, population estimate±standard error): 0.0082 ± 0.0024 ng/mL (≈ 0.0112 nM)
- δ (loss rate of infected cells, slope of second phase decline) (HCV [3]; PK/VK model, population estimate±standard error, all cohorts): 0.18 day⁻¹ and 0.18 ± 0.024 day⁻¹
- time to reach 95% of final effectiveness (HCV [3]; [15]): ≤ 30 min
- time to reach 99% of final effectiveness (HCV [3]; [15]): ≤ 36 min
- patients showing a rapid second phase (δ > 0.3 d^−1) (HCV [3]; all cohorts): 30%
- time to reach 99% of the final effectiveness (HCV [3]; model prediction, all doses): less than 1 hr
- Average effectiveness over the first 2 days of dosing ε2 (HCV [4]; Cohort 1: 100 mg bid, TN): 0.973
- Average effectiveness over the full 14-day dosing period ε14 (HCV [4]; Cohort 1: 100 mg bid, TN): 0.976
- Predicted first-phase log decline, i.e. −log10(1−ε2) (HCV [4]; Cohort 1: 100 mg bid, TN): 1.57 log10
- Average effectiveness over the first 2 days of dosing ε2 (HCV [4]; Cohort 2: 100 mg tid, TN): 0.982
- Average effectiveness over the full 14-day dosing period ε14 (HCV [4]; Cohort 2: 100 mg tid, TN): 0.984
- Predicted first-phase log decline, i.e. −log10(1−ε2) (HCV [4]; Cohort 2: 100 mg tid, TN): 1.74 log10
- Average effectiveness over the first 2 days of dosing ε2 (HCV [4]; Cohort 3: 200 mg bid, TN): 0.985
- Average effectiveness over the full 14-day dosing period ε14 (HCV [4]; Cohort 3: 200 mg bid, TN): 0.988
- Predicted first-phase log decline, i.e. −log10(1−ε2) (HCV [4]; Cohort 3: 200 mg bid, TN): 1.82 log10
- Average effectiveness over the first 2 days of dosing ε2 (HCV [4]; Cohort 4: 200 mg tid, TN): 0.990
- Average effectiveness over the full 14-day dosing period ε14 (HCV [4]; Cohort 4: 200 mg tid, TN): 0.992
- Predicted first-phase log decline, i.e. −log10(1−ε2) (HCV [4]; Cohort 4: 200 mg tid, TN): 2.00 log10
- Average effectiveness over the first 2 days of dosing ε2 (HCV [4]; [9]): 0.990
- Average effectiveness over the full 14-day dosing period ε14 (HCV [4]; [9]): 0.992
- Predicted first-phase log decline, i.e. −log10(1−ε2) (HCV [4]; [9]): 2.00 log10
- ED50 (daily dose leading to 50% of the maximal effectiveness) (HCV [4]; estimate±standard error): 4.85 ± 1.4 mg/day
- k (rate constant for effectiveness increase) (HCV [4]; estimate±standard error): 29.1 ± 13.0 day⁻¹ and 29.1 ± 13 day⁻¹
- δ (loss rate of infected cells) (HCV [4]; estimate±standard error): 0.184 ± 0.03 day⁻¹
- final population effectiveness (HCV [4]; highest dose given to treatment-naïve patients (cohort 4)): 0.992
- final population effectiveness (HCV [4]; lowest dose (cohort 1)): 0.976
- effectiveness in blocking intracellular replication (HCV [5]): 99.2%
- enhancement of viral RNA degradation (HCV [5]): about 5 fold
- mean effectiveness on viral secretion (HCV [5]): 56%
- viral RNA decline (HCV [6]): 5 logs
- cure rates (HCV genotype 1 [7]; genotype 1, with IFN and ribavirin, boosted with ritonavir): up to 93%
- cure rates (HCV genotype 1 [7]; patients infected with genotype 1, in combination with IFN and ribavirin): up to 85%

Compound: COc1ccc2c(O[C@@H]3C[C@H]4C(=O)N[C@]5(C(=O)O)C[C@H]5/C=C\CCCCC[C@H](NC(=O)OC5CCCC5)C(=O)N4C3)cc(-c3csc(NC(C)C)n3)nc2c1 [ciluprevir]
- δ (second phase decline) (HCV [8]): 0.22 to 0.36 day⁻¹
